Measured values pooled from the literature.
Protocols differ between the studies behind these lines.
Target: Activin receptor type-1B (ACVR1B, Homo sapiens, UniProt P36896)
One construct used (P36896 24-505): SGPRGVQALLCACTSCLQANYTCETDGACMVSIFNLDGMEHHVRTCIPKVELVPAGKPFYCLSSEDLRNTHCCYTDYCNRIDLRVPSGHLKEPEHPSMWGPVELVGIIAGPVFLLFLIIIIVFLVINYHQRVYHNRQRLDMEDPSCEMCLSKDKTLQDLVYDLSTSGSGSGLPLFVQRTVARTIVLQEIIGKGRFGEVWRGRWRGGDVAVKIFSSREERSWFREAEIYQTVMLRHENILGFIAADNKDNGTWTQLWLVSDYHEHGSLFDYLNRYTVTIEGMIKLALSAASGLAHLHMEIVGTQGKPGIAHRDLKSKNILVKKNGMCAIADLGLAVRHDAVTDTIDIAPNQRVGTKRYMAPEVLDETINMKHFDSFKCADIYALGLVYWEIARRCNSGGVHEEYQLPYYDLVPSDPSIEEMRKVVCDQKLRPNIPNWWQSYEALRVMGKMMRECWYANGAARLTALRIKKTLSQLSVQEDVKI

Compound	effect on	method	tested at	remaining binding
O=C(Nc1c[nH]nc1C(=O)NC1CCNCC1)c1cc(F)cc(F)c1	binding	competition with immobilised ligand	1 µM	90%
N#Cc1ccccc1CSc1nnc2c(n1)[nH]c1ccccc12	binding	competition with immobilised ligand	10 µM	91%
CNC(=O)[C@@H]1CC[C@@H](n2c(-c3ccc4cnccc4c3)nc3ccc(C(=O)NCc4cccc(C(N)=O)c4)cc32)C1	binding	competition with immobilised ligand	1 µM	100%
c1cncc(-c2cccc(Nc3nccc(NC4CCCCC4)n3)c2)c1	binding	competition with immobilised ligand	10 µM	75%
COc1ccc2c(c1)O[C@@H](c1ccc(OC)c(OC)c1)C[C@H]2NC(=O)C1(c2ccc3c(c2)OC(F)(F)O3)CC1	cell-free assay	competition with immobilised ligand	1 µM	67%
Nc1ncc2c(n1)-c1c([nH]c3ccc(C#CC4CC4)cc13)CCCC2	binding	competition with immobilised ligand	1 µM	89%
C[C@@H]1CN(c2ccc3ncc(-c4ccc5[nH]nc(C6CC6)c5c4)n3n2)C[C@H](C)O1	binding	competition with immobilised ligand	0.5 µM	100%
C[C@@H]1CCN(c2nccc(-c3cnn4ncccc34)n2)C1	binding		1 µM	76%
Cc1c(NC(=O)c2cc(C(N)=O)nc3cc(F)ccc23)c(C(F)(F)F)nn1Cc1ccc(C#N)cc1	cell-free assay	competition with immobilised ligand	1 µM	80%
C[C@@H](c1ccc(-n2cnc3c(N)ncnc32)cc1)N1CCc2nn(C)c(Cc3ccccc3)c2C1=O	binding	competition with immobilised ligand	0.1 µM	93%
N[C@H]1CCN(c2nccc(-c3cnn4ncccc34)n2)C1	binding		1 µM	77%
O=C(Nc1cnc(Oc2ccc(F)cc2)nc1)N1CCc2ncccc2[C@@H]1c1ccc(F)cc1	cell-free assay	competition with immobilised ligand	1 µM	100%
C=CC(=O)N1CCC(C(=O)NCC(=O)N2CCN(c3nc(-c4cnc(N)nc4C(F)F)nc(N4CCOCC4)n3)CC2)CC1	binding	competition with immobilised ligand	1 µM	82%
CS(=O)(=O)NCC[C@H](NC(=O)c1cncc2c1cnn2-c1ccc(F)cc1)c1ccnc(S(C)(=O)=O)c1	cell-free assay	competition with immobilised ligand	1 µM	100%
O=C(c1ccc(Nc2nccc(-c3cc4ccccc4s3)n2)cc1)N1CCC(N2CCCC2)CC1	binding	competition with immobilised ligand	1 µM	71%
O=C(NCc1ncc(C(F)(F)F)cc1Cl)c1ccc2c(c1)C1(CCS(=O)(=O)CC1)[C@@H](C1CC1)N2S(=O)(=O)c1ccc(F)cc1	cell-free assay	competition with immobilised ligand	1 µM	87%
c1cnn2ncc(-c3ccnc(N4CCC45COC5)n3)c2c1	binding		1 µM	82%
O=C(c1ccc(Nc2ncc(Cl)c(-c3ccc(Cl)s3)n2)cc1)N1CCC(N2CCCC2)CC1	binding	competition with immobilised ligand	1 µM	58%
COc1cccc(CNC(=O)c2nc3scc(COCc4ccc(C(=O)O)cc4)c3c(=O)[nH]2)c1	cell-free assay	competition with immobilised ligand	1 µM	89.4%
CN(c1nccc(-c2cnn3ncccc23)n1)C1CC1	binding		1 µM	100%
O=C(NCCCN1CCOCC1)c1ccc(Nc2nccc(-c3cc4ccccc4s3)n2)cc1	binding	competition with immobilised ligand	1 µM	75%
CN(C)c1ncc(F)c(-c2cnn3ncccc23)n1	binding		1 µM	100%
CC(=O)C1=C(C)N(c2cccc(C(F)(F)F)c2)C(=O)N[C@@H]1c1ccc(C#N)nc1	cell-free assay	competition with immobilised ligand	1 µM	100%
CC1CCCN1c1nccc(-c2cnn3ncccc23)n1 (stereo not shown)	binding		1 µM	88%
FC(F)(F)Oc1cccc(-c2cnc3ccc(-c4ccncc4)nn23)c1	cell-free assay	competition with immobilised ligand	5 µM	85%
